From ChEMBL document CHEMBL3414541, “Discovery of new thienopyrimidinone derivatives displaying antimalarial properties toward both erythrocytic and hepatic stages of Plasmodium” (Eur J Med Chem, 2015)

Assays:
[1] = Selectivity index, ratio of CC50 for human HepG2 cells to IC50 for multi-drug resistant Plasmodium falciparum K1 infected in human erythrocytes
[2] = Cytotoxicity against human HepG2 cells expressing CD81 assessed as cell viability after 72 hrs by MTT assay; format: cell-based
[3] = Selectivity index, ratio of CC50 for human HepG2 cells to IC50 for chloroquine-sensitive Plasmodium falciparum 3D7 infected in human erythrocytes; format: functional
Outline: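 SI = HepG2 CC50 (72 h MTT) / P. falciparum IC50. […] Cultures were exposed 72 h at 37 °C to compound (DMSO final <0.5%), in duplicate. Growth was read by SYBR Green I lysis fluorescence (ex 497, em 520 nm), from three independent experiments.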

[4] = Selectivity index, ratio of CC50 for human HepG2 cells expressing CD81 to IC50 for liver stage of Plasmodium yoelii 17X NL sporozoites infected in human HepG2 cells expressing CD81; format: functional
Plasmodium yoelii = experiment: Antiplasmodial activity against liver stage of Plasmodium yoelii 17X NL sporozoites infected in human HepG2 cells expressing CD81 after 48 hrs by DAPI staining-based immunofluorescence analysis; format: functional, organism-based; details: HepG2, 48 h
Outline: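 HepG2/CD81 cells were grown in D-MEM with 10% FBS. 25×10^3 cells/well went on collagen-coated wells; after 24 h they received compound and 5000 P. yoelii sporozoites together, then were spun 900 × g for 10 min at 4 °C. Treatment was renewed at 3 h and 24 h. At 48 h cells were methanol-fixed, stained with anti-HSP70 immunofluorescence, and parasites counted by microscopy. IC50 is 50% fewer parasites than in 0.5% DMSO controls.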

Plasmodium falciparum [5] = experiment: Antiplasmodial activity against multi-drug resistant Plasmodium falciparum K1 infected in human erythrocytes assessed as parasite growth inhibition after 72 hrs by SYBR Green I dye-based fluorescence assay; format: functional, organism-based; details: read-out: IC50
Plasmodium falciparum [6] = experiment: Antiplasmodial activity against chloroquine-sensitive Plasmodium falciparum 3D7 infected in human erythrocytes assessed as parasite growth inhibition after 72 hrs by SYBR Green I dye-based fluorescence assay; format: functional, organism-based
Outline: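 Parasites grown in A+ human erythrocytes (2.5% haematocrit) in RPMI 1640 with 25 mM HEPES, 25 mM NaHCO3 and 10% A+ serum, at 37 °C under 6% CO2/14% O2/80% N2. Rings were sorbitol-synchronized. Compounds in DMSO (<0.5% final) were incubated 72 h at 2% haematocrit and 1% parasitaemia. SYBR Green lysis read at ex 497/em 520 nm; duplicates; IC50 from three independent experiments.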

[7] = (§1) Cytotoxicity against human HepG2 cells assessed as cell viability after 72 hrs by MTT assay; format: cell-based; details: HepG2 cells
Outline: (§2)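 Cells were kept in RPMI with 10% FBS. 5×10^3 cells/well were settled 24 h, then exposed to compound from DMSO (final <0.5%): CHO for 24 h, HepG2 for 72 h, in duplicate. Wells were checked for precipitate. MTT was added for 2 h at 37 °C, formazan dissolved in DMSO, and A570 read (630 nm reference). Viability is % of untreated cells; CC50 from non-linear regression, mean of three experiments.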

Toxoplasma gondii = experiment: Antitoxoplasmic activity against tachyzoite stage of Toxoplasma gondii PRU transfected with beta galactosidase infected in HFF assessed as parasite growth inhibition after 96 hrs by colorimetric microtiter assay; format: functional
Outline: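 Confluent HFF monolayers (1×10^4 seeded) were infected with 2×10^3 PRU-β-Gal tachyzoites for 3 h. Compounds from DMSO (final <0.5%) were then added in triplicate for 96 h at 37 °C. CPRG was added at 500 µM final for 24 h more, then A570 read (630 nm reference). IC50 came from non-linear regression, mean of three experiments.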

Salmonella typhimurium [8] = experiment: Mutagenicity in Salmonella typhimurium TA100 at 2.5 mM after 1 hr by Ames test in presence of S9 fraction; format: toxicity, organism-based; details: salmonella enterica subsp. enterica serovar typhimurium, s9, 1 h, 2500 µM
Outline: (§3)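 Tester strains were grown overnight in nutrient broth. Top agar was added and the mix plated on Vogel-Bonner agar. Revertants were counted after 48 h at 37 °C in the dark. A twofold rise over spontaneous revertants counts as mutagenic.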

Leishmania donovani = experiment: Antileishmanial activity against promastigote stage of Leishmania donovani assessed as parasite growth inhibition after 72 hrs by MTT assay; format: functional, organism-based
Outline: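 L. donovani promastigotes were grown at 27 °C in Schneider's medium with 10% FBS. 1×10^6 log-phase cells/well were exposed to compound from DMSO (final <0.5% v/v) for 72 h at 27 °C, in duplicate. MTT was then added for 6 h, formazan dissolved in DMSO, and A570 read (630 nm reference). IC50 came from non-linear regression, mean of three independent experiments.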

Salmonella typhimurium [9] = experiment: Mutagenicity in Salmonella typhimurium TA97A at 2.5 mM after 1 hr by Ames test in presence of S9 fraction; format: toxicity, organism-based; details: salmonella enterica subsp. enterica serovar typhimurium, s9, 1 h, 2500 µM
Outline: as §3

Plasmodium falciparum [10] = experiment: Antiplasmodial activity against multi-drug resistant Plasmodium falciparum K1 infected in human erythrocytes assessed as parasite growth inhibition after 72 hrs by SYBR Green I dye-based fluorescence assay in presence of ascorbic acid; format: functional, organism-based; details: K1, 72 h
Outline: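 Same SYBR Green I 72 h growth assay on the K1 strain (2% haematocrit, 1% parasitaemia, 37 °C, 6% CO2/14% O2/80% N2, DMSO <0.5%), with 800 µM ascorbic acid in the medium as radical trap. Duplicates; artesunate as positive control; IC50 derived.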

[11] = Inhibition of hemozoin polymerization after 24 hrs by spectroscopic analysis; format: functional
Outline: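 Hemozoin (4 mM solution in 0.1 M NaOH) was mixed with compound at drug:heme ratios of 1:1 to 8:1, in triplicate. Acetic acid was added to pH 3, and samples were incubated 24 h at 37 °C. Soluble, DMSO-soluble and pellet fractions were separated by centrifugation. Each fraction was quantified at A405 against a hemozoin standard curve. IC50 is 50% decrease in polymerization.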

Salmonella typhimurium [12] = experiment: Mutagenicity in Salmonella typhimurium TA97A at 2.5 mM after 1 hr by Ames test in absence of S9 fraction; format: toxicity, organism-based; details: salmonella enterica subsp. enterica serovar typhimurium, 2500 µM
Outline: as §3, with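 “broth. 0.1 mL culture was incubated 1 h at 37 °C with shaking with compound (2.5–25 mM DMSO solutions), with or without 4% S9 mix.” for “broth.”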

[13] = Inhibition of Plasmodium falciparum DHFR after 48 hrs
Outline: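 Recombinant S. cerevisiae whose own DHFR is replaced by the P. falciparum DHFR domain was used. 1×10^4 cells were grown in YEPD with compound from DMSO (final <0.5%) at 30 °C for 48 h, in duplicate. Growth was read as A660. IC50 (50% growth inhibition) came from non-linear regression.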

Salmonella typhimurium [14] = experiment: Mutagenicity in Salmonella typhimurium TA100 at 2.5 mM after 1 hr by Ames test in absence of S9 fraction; format: toxicity, organism-based; details: salmonella enterica subsp. enterica serovar typhimurium, 2500 µM
Outline: as §3, with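 “broth. 0.1 mL culture was incubated 1 h at 37 °C with shaking with compound (2.5–25 mM DMSO solutions), with or without 4% S9 mix.” for “broth.”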

[15] = Genotoxicity in DNA (unknown origin) incubated for 24 hrs in dark condition by methyl green displacement assay
Outline: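 DNA-methyl green (4 mg in 20 mL 0.05 M Tris-HCl pH 7.5 with 7.5 mmol/L MgSO4) was shaken 24 h at 37 °C. It was then added to compound from DMSO (final <0.5%). A630 was read, and read again after 24 h at room temperature in the dark. DC50 is the concentration displacing 50% of methyl green.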

HepG2 = experiment: as §1; format: cell-based; details: hepg2, 72 h, 72 h, read-out: CC50
Outline: as §2

Plasmodium falciparum [16] = experiment: Antiplasmodial activity against multi-drug resistant erythrocytic stage of Plasmodium falciparum K1 isolated from synchronized culture assessed as reduction in parasitemia at 5 X IC50 measured for 32 hrs by spectrophotometric analysis relative to control; format: functional; parameters: scale not given: the % may be the effect or the level left
Outline: (§4)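 K1 cultures were synchronized to an 8-h window with 5% D-sorbitol and held in 24-well plates at 0.8% parasitemia and 4% hematocrit. They received 8-h compound pulses (DMSO <0.5%) at successive points of the cycle, then three washes and culture to the ring stage of the next cycle. Fluorescence read at 497/520 nm; % growth inhibition versus DMSO control; chloroquine as positive control.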

Plasmodium falciparum [17] = experiment: Antiplasmodial activity against multi-drug resistant erythrocytic stage of Plasmodium falciparum K1 isolated from synchronized culture assessed as reduction in parasitemia at 5 X IC50 measured for 8 hrs by spectrophotometric analysis relative to control; format: functional; parameters: scale not given: the % may be the effect or the level left
Outline: as §4

Plasmodium berghei = experiment: Antiplasmodial activity against chloroquine-sensitive Plasmodium berghei NK65 infected in Swiss mouse assessed as reduction in parasitemia at 2.5 mg/kg, ip bid administered for 4 days measured on day 4 by Giemsa staining relative to control; format: functional; parameters: scale not given: the % may be the effect or the level left; details: route intraperitoneal
Outline: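 Male Swiss mice (20 ± 2 g) were infected on day 0 with 10^7 parasitized cells in 0.9% saline. Groups of 5 were dosed ip at 2.5 mg/kg twice a day from day 0 to day 3.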

[18] = Cytotoxicity against CHO cells assessed as cell viability after 24 hrs by MTT assay; format: cell-based, Cricetulus griseus; details: chinese hamster
Outline: as §2

Plasmodium falciparum [19] = experiment: Antiplasmodial activity against multi-drug resistant Plasmodium falciparum K1 after 72 hrs by SYBR Green I dye-based fluorescence assay; details: K1, 72 h
[20] = Cytotoxicity against human HepG2 cells expressing CD81 assessed as cell viability after 72 hrs by CellTiter-glo assay; format: cell-based

SMILES | Ratio CC50/IC50 [1] | CC50 at 72 h [2] [µM] | Ratio CC50/IC50 [3] | Ratio CC50/IC50 [4] | IC50 (Plasmodium yoelii) [µM] | IC50 (Plasmodium falciparum [5]) [µM] | CC50 at 72 h [7] [µM] | IC50 (Toxoplasma gondii) [µM] | Activity (Salmonella typhimurium [8]) | IC50 (Leishmania donovani) [µM] | Activity (Salmonella typhimurium [9]) | IC50 (Plasmodium falciparum [10]) [µM] | IC50 [11] [µM] | Activity (Salmonella typhimurium [12]) | IC50 (Plasmodium falciparum [6]) [µM] | IC50 [13] [µM] | Activity (Salmonella typhimurium [14]) | DC50 [15] [µM] | CC50 (HepG2) [µM] | further results
Cc1ccc(-c2cc3nc(NC(C)C)[nH]c(=O)c3s2)cc1.O=C(O)/C=C/C(=O)O | 135 | > 111 | 148 | >925 | 0.12 | 0.8 | 26.9 |  |  |  |  |  |  |  |  |  |  |  |  | IC50 (Plasmodium falciparum [6]; Plasmodium falciparum, 3D7, 72 h): 0.182 µM
Cc1ccc(-c2cc3nc(NC(C)C)[nH]c(=O)c3s2)cc1 | 62 |  | 202 |  |  | 0.8 |  | > 10 | Non-toxic | > 10 | Non-toxic | 0.9 | > 25000 | Non-toxic | 0.247 | > 250 | Non-toxic | > 25000 | 49.4 | 
Cc1ccc(-c2cc3nc(NC(C)(C)C)[nH]c(=O)c3s2)cc1.Cl | 533 | > 143 | 686 | >4086 | 0.035 | 0.045 | 24 |  |  |  |  |  |  |  | 0.035 |  |  |  |  | Activity (Plasmodium falciparum [16]): 30%; Activity (Plasmodium falciparum [17]): 41%; Activity (Plasmodium berghei): 45%
CC(C)(C)Nc1nc2cc(-c3ccc(Cl)cc3)sc2c(=O)[nH]1.O=C(O)/C=C/C(=O)O | 78 | > 120 | 93 | >2000 | 0.06 | 0.8 | 15.6 |  |  |  |  |  |  |  | 0.168 |  |  |  |  | 
Cc1ccc(-c2cc3nc(NC(C)(C)C)[nH]c(=O)c3s2)cc1 | 128 |  | 183 |  |  | 0.2 |  | > 10 | Non-toxic | > 10 | Non-toxic | 0.2 | 21600 | Non-toxic | 0.14 | > 500 | Non-toxic | > 25000 | 25.6 | CC50 at 24 h [18]: 27.5 µM
CN(C)c1nc2cc(-n3cnc4cc(-c5ccc(Cl)cc5)sc4c3=O)ccc2n1CCCN1CCCC1 |  |  |  |  |  |  |  |  |  |  |  |  |  |  |  |  |  |  |  | IC50 (Plasmodium falciparum [19]): < 10 µM
CCN(CC)CCCC(C)Nc1ccnc2cc(Cl)ccc12 (centres undefined) [CHLOROQUINE] |  |  |  |  | 1.65 |  |  |  |  |  |  |  | 1460 |  |  |  |  |  |  | CC50 at 72 h [20]: 1.6 µM; CC50 at 24 h [18]: 155 µM; Activity (Plasmodium berghei): 85%
CC(C)(C)Nc1nc2cc(-c3ccc(Cl)cc3)sc2c(=O)[nH]1 | 19 |  | 44 |  |  | 0.8 |  | > 10 | Non-toxic | > 10 | Non-toxic | 0.8 | > 25000 | Non-toxic | 0.344 | > 250 | Non-toxic | > 25000 | 15 | 
